Our source for the MIC values is ChEMBL document CHEMBL1122831, “Synthesis and structure-activity relationships of novel arylfluoroquinolone antibacterial agents” (1985).

A word on the MIC: it is the smallest concentration in the dilution series that meets the test's criterion for growth inhibition.

Common to all, as to type: functional
In one experiment the test system is Escherichia coli. The experiment is described as follows: Minimum inhibition concentration in vitro determined against Escherichia coli juhl. Particulars: Escherichia coli; read-out: MIC. In outline:
(§1)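 Agar dilution on brain-heart infusion (BHI) agar with twofold dilutions from a 2000 µg/mL stock, giving final test concentrations of 200-0.005 µg/mL. Organisms were grown overnight in BHI broth at 36 °C, and about 10⁴ organisms were inoculated per plate. Plates were incubated 18 h at 36 °C. MIC was the lowest concentration with no visible growth.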

A further experiment relates to Klebsiella aerogenes. The experiment is described as follows: Minimum inhibition concentration in vitro determined against Enterobacteri aerogenes ATCC 13048. In outline:
as §1

In another experiment the test system is Klebsiella pneumoniae. The experiment in a line: Minimum inhibition concentration in vitro determined against Klebsiella pneumoniae 8045. In outline: as §1
Experiment [1] relates to Pseudomonas aeruginosa. The experiment in a line: Minimum inhibition concentration in vitro determined against Pseudomona aeruginosa 5007. In short, it runs like this:
as §1

For experiment [2], the system named is Pseudomonas aeruginosa. The experiment in a line: Minimum inhibition concentration in vitro determined against Pseudomona aeruginosa K799/WT. In short, it runs like this:
as §1

In experiment [3] the test system is Staphylococcus epidermidis. The experiment is described as follows: Minimum inhibition concentration in vitro determined against Staphylococcus epidermidis 3519. In short, it runs like this: as §1
Experiment [4] relates to Staphylococcus aureus. The experiment in a line: Minimum inhibition concentration in vitro determined against Staphylococcus aureus ATCC 6538P. In short, it runs like this:
as §1

For the next experiment, the system named is Streptococcus pyogenes. The experiment is described as follows: Minimum inhibition concentration in vitro determined against Streptococcus pyogenes 930. In outline: as §1
The test system of experiment [5] is Staphylococcus aureus. The experiment in a line: Minimum inhibition concentration in vitro determined against Staphylococcus aureus CMX 686B. In short, it runs like this: as §1
A further experiment concerns Enterococcus faecium. The experiment in a line: Minimum inhibition concentration in vitro determined against Streptococcus faecium ATCC 8043. In short, it runs like this:
as §1

The next experiment has as its system Acinetobacter. The experiment in a line: Minimum inhibition concentration in vitro determined against Acinetobacter sp CMX669. In outline:
as §1

≈ marks a conversion by molar mass, not a printed value.

For `CN1CCN(c2cc3c(cc2F)c(=O)c(C(=O)O)cn3-c2ccc(Br)cc2)CC1`, the minimal inhibitory concentration (MIC) was 6.2 µg/mL (≈ 13.5 µM) in the experiment on Escherichia coli; 12.5 µg/mL (≈ 27.2 µM) against Klebsiella aerogenes; 3.1 µg/mL (≈ 6.73 µM) against Klebsiella pneumoniae; 50 µg/mL (≈ 109 µM) against Pseudomonas aeruginosa [1]; 25 µg/mL (≈ 54.3 µM) against Pseudomonas aeruginosa [2]; 3.1 µg/mL (≈ 6.73 µM) in [3]. Moreover, the MIC turned out to be 3.1 µg/mL (≈ 6.73 µM) against Staphylococcus aureus [4]; 50 µg/mL (≈ 109 µM) with Streptococcus pyogenes; 3.1 µg/mL (≈ 6.73 µM) with Staphylococcus aureus [5]; 100 µg/mL (≈ 217 µM) with Enterococcus faecium; 12.5 µg/mL (≈ 27.2 µM) with Acinetobacter.

In the case of `CN1CCN(c2cc3c(cc2F)c(=O)c(C(=O)O)cn3-c2ccc(Cl)cc2)CC1`, the minimal inhibitory concentration (MIC) in the experiment on Escherichia coli amounted to 1.56 µg/mL (≈ 3.75 µM); against Klebsiella aerogenes it was 1.56 µg/mL (≈ 3.75 µM); against Klebsiella pneumoniae, 0.78 µg/mL (≈ 1.88 µM); in the experiment with Pseudomonas aeruginosa [1], 12.5 µg/mL (≈ 30.1 µM); in the experiment on Pseudomonas aeruginosa [2], 6.2 µg/mL (≈ 14.9 µM); in [3], 1.56 µg/mL (≈ 3.75 µM). In addition, the MIC against Staphylococcus aureus [4] amounted to 1.56 µg/mL (≈ 3.75 µM); in the experiment on Streptococcus pyogenes, 12.5 µg/mL (≈ 30.1 µM); against Staphylococcus aureus [5], 1.56 µg/mL (≈ 3.75 µM); in the experiment with Enterococcus faecium, 100 µg/mL (≈ 240 µM); against Acinetobacter, 1.56 µg/mL (≈ 3.75 µM).

Regarding `O=C(O)c1cn(-c2ccccc2)c2cc(N3CCNCC3)c(F)cc2c1=O`, the MIC stood at 0.2 µg/mL (≈ 0.544 µM) in the experiment with Escherichia coli; 0.39 µg/mL (≈ 1.06 µM) in the experiment with Klebsiella aerogenes; 0.78 µg/mL (≈ 2.12 µM) against Pseudomonas aeruginosa [1]; 1.56 µg/mL (≈ 4.25 µM) in the experiment on Pseudomonas aeruginosa [2]; 1.56 µg/mL (≈ 4.25 µM) in [3]; 0.39 µg/mL (≈ 1.06 µM) against Staphylococcus aureus [4]. Moreover, the minimum inhibitory concentration (MIC) was found to be 1.56 µg/mL (≈ 4.25 µM) in the experiment with Streptococcus pyogenes, 0.39 µg/mL (≈ 1.06 µM) against Staphylococcus aureus [5], 12.5 µg/mL (≈ 34 µM) with Enterococcus faecium and 0.78 µg/mL (≈ 2.12 µM) in the experiment on Acinetobacter.

Turning to `CN1CCN(c2cc3c(cc2F)c(=O)c(C(=O)O)cn3-c2ccccc2)CC1`, the MIC in the experiment with Escherichia coli was 0.78 µg/mL (≈ 2.05 µM); in the experiment on Klebsiella aerogenes it was 1.56 µg/mL (≈ 4.09 µM); against Klebsiella pneumoniae, 0.2 µg/mL (≈ 0.524 µM); against Pseudomonas aeruginosa [1], 6.2 µg/mL (≈ 16.3 µM); in the experiment with Pseudomonas aeruginosa [2] it was 3.1 µg/mL (≈ 8.13 µM); in experiment [3] it was 0.78 µg/mL (≈ 2.05 µM). For the same compound, the minimum inhibitory concentration (MIC) in the experiment with Staphylococcus aureus [4] is 0.78 µg/mL (≈ 2.05 µM); in the experiment with Streptococcus pyogenes it was 3.1 µg/mL (≈ 8.13 µM); with Staphylococcus aureus [5], 0.78 µg/mL (≈ 2.05 µM); against Enterococcus faecium, 12.5 µg/mL (≈ 32.8 µM); against Acinetobacter, 1.56 µg/mL (≈ 4.09 µM).

As for `CN1CCN(c2cc3c(cc2F)c(=O)c(C(=O)O)cn3-c2ccccc2F)CC1`, the minimum inhibitory concentration (MIC) in the experiment on Escherichia coli was 0.78 µg/mL (≈ 1.95 µM); in the experiment with Klebsiella aerogenes it was 0.78 µg/mL (≈ 1.95 µM); against Klebsiella pneumoniae it was 0.39 µg/mL (≈ 0.976 µM); in the experiment on Pseudomonas aeruginosa [1], 6.2 µg/mL (≈ 15.5 µM); against Pseudomonas aeruginosa [2], 6.2 µg/mL (≈ 15.5 µM); in experiment [3], 1.56 µg/mL (≈ 3.91 µM). Further, the MIC was 1.56 µg/mL (≈ 3.91 µM) in the experiment with Staphylococcus aureus [4]; 12.5 µg/mL (≈ 31.3 µM) against Streptococcus pyogenes; 1.56 µg/mL (≈ 3.91 µM) with Staphylococcus aureus [5]; 12.5 µg/mL (≈ 31.3 µM) against Enterococcus faecium; 0.78 µg/mL (≈ 1.95 µM) against Acinetobacter.

As for `CCC(=O)N1CCN(c2cc3c(cc2F)c(=O)c(C(=O)O)cn3-c2ccc(F)cc2)CC1`, the MIC was 1.56 µg/mL (≈ 3.53 µM) in the experiment on Escherichia coli; 3.1 µg/mL (≈ 7.02 µM) in the experiment with Klebsiella aerogenes; 0.78 µg/mL (≈ 1.77 µM) against Klebsiella pneumoniae; 12.5 µg/mL (≈ 28.3 µM) in the experiment on Pseudomonas aeruginosa [1]; 12.5 µg/mL (≈ 28.3 µM) with Pseudomonas aeruginosa [2]; 0.78 µg/mL (≈ 1.77 µM) in [3]. For the same compound, the MIC came out at 0.2 µg/mL (≈ 0.453 µM) against Staphylococcus aureus [4]; 1.56 µg/mL (≈ 3.53 µM) with Streptococcus pyogenes; 0.2 µg/mL (≈ 0.453 µM) against Staphylococcus aureus [5]; 6.2 µg/mL (≈ 14 µM) with Enterococcus faecium; 6.2 µg/mL (≈ 14 µM) in the experiment with Acinetobacter.

On to `CNC1CCN(c2cc3c(cc2F)c(=O)c(C(=O)O)cn3-c2ccc(F)cc2)C1` (stereo not drawn), for which the MIC amounted to 3.1 µg/mL (≈ 7.76 µM) in the experiment with Escherichia coli; 3.1 µg/mL (≈ 7.76 µM) with Klebsiella aerogenes; 0.78 µg/mL (≈ 1.95 µM) against Klebsiella pneumoniae; 50 µg/mL (≈ 125 µM) against Pseudomonas aeruginosa [1]; 50 µg/mL (≈ 125 µM) against Pseudomonas aeruginosa [2]; 6.2 µg/mL (≈ 15.5 µM) in experiment [3]. Moreover, the MIC with Staphylococcus aureus [4] was 3.1 µg/mL (≈ 7.76 µM); in the experiment on Streptococcus pyogenes, 12.5 µg/mL (≈ 31.3 µM); in the experiment with Staphylococcus aureus [5] it was 3.1 µg/mL (≈ 7.76 µM); in the experiment on Enterococcus faecium, 25 µg/mL (≈ 62.6 µM); with Acinetobacter, 6.2 µg/mL (≈ 15.5 µM).

Take `Cc1ccc(-n2cc(C(=O)O)c(=O)c3cc(F)c(N4CCN(C)CC4)cc32)cc1`: the minimal inhibitory concentration (MIC) in the experiment on Escherichia coli was found to be 1.56 µg/mL (≈ 3.95 µM); with Klebsiella aerogenes, 3.1 µg/mL (≈ 7.84 µM); against Klebsiella pneumoniae it was 0.78 µg/mL (≈ 1.97 µM); in the experiment with Pseudomonas aeruginosa [1], 12.5 µg/mL (≈ 31.6 µM); with Pseudomonas aeruginosa [2], 12.5 µg/mL (≈ 31.6 µM); in experiment [3], 3.1 µg/mL (≈ 7.84 µM). The MIC stood at 1.56 µg/mL (≈ 3.95 µM) with Staphylococcus aureus [4]; 12.5 µg/mL (≈ 31.6 µM) against Streptococcus pyogenes; 1.56 µg/mL (≈ 3.95 µM) with Staphylococcus aureus [5]; 50 µg/mL (≈ 126 µM) against Enterococcus faecium; 1.56 µg/mL (≈ 3.95 µM) in the experiment with Acinetobacter.

Turning to `CC(C)N(C)c1cc2c(cc1F)c(=O)c(C(=O)O)cn2-c1ccc(F)cc1`, the minimal inhibitory concentration (MIC) worked out at 6.2 µg/mL (≈ 16.7 µM) with Escherichia coli; 6.2 µg/mL (≈ 16.7 µM) against Klebsiella aerogenes; 3.1 µg/mL (≈ 8.33 µM) with Klebsiella pneumoniae; 100 µg/mL (≈ 269 µM) against Pseudomonas aeruginosa [1]; 50 µg/mL (≈ 134 µM) in the experiment with Pseudomonas aeruginosa [2]; 1.56 µg/mL (≈ 4.19 µM) in [3]. The MIC turned out to be 0.78 µg/mL (≈ 2.09 µM) against Staphylococcus aureus [4]; 12.5 µg/mL (≈ 33.6 µM) against Streptococcus pyogenes; 0.78 µg/mL (≈ 2.09 µM) with Staphylococcus aureus [5]; 12.5 µg/mL (≈ 33.6 µM) with Enterococcus faecium; 12.5 µg/mL (≈ 33.6 µM) in the experiment with Acinetobacter.
